# In the library only some 5.8% were active in any assay of this set; here they are far more common.
# KCC2 mod: modulates chloride dependent transport by human KCC2 | Q9H2X9 | KCC2 cells, thallium flux FluoZin-2 fluorescence | B-score of Tl+ flux slope (higher = more flux/activation; lower = inhibition) at 10 µM | 190,000 tested, 2.2% active | AID 1456;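 active = thallium flux slope and its plate-corrected score both differing from the plate sample mean at a set confidence after two filtering rounds, in either direction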;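 note: slope of fluorescence scaled to starting intensity during 10 to 20 s after thallium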
# WT yeast gro inh: growth inhibition of WT yeast, mitochondrial fusion screen. mitochondrial fusion phenotypic screen, WT strain. inhibition, % at 10 µM. 190,000 tested, 2.1% active. AID 1362; in the data active = inhibition above about 58%; tested in S. cerevisiae
# RBBP9 inh: human RBBP9 hydrolase inhibition; O75884; recombinant RBBP9, FP-Rh probe fluorescence polarization; inhibition, % at 7.94 µM; 220,000 tested, 0.2% active; AID 1515;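 active = inhibition above the campaign mean of all tested compounds plus 3 SD, cut at about 14% in these data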;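 note: plate controls were DMSO wells with RBBP9 for no effect and wells lacking RBBP9 protein for full effect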
#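 Controls: DMSO-treated enzyme wells and wells lacking RBBP9 | Material: RBBP9 protein | Technique: Fluorescence polarization | Replication: Single well per compound, no replicates | Buffer or medium: Tris-NaCl-Pluronic buffer, pH 8.0 | Timing: 30 min compound preincubation, 45 min probe labeling, 25 °C | Read-out basis: Percent inhibition from mP, scaled between DMSO and no-protein wells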
# 14-3-3 Bad PPI: disrupts binding of bovine 14-3-3 zeta to phospho-Bad peptide; TR-FRET 14-3-3zeta/Dy647-pBad peptide displacement, 1 h; inhibition, % at 21.7 µM; 220,000 tested, 0.71% active;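 active = inhibition above about 70%, limit read from the data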;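 note: 0% = full 14-3-3 plus peptide FRET controls and 100% = background without 14-3-3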
# Target sequence (P63103 whole entry, looked up): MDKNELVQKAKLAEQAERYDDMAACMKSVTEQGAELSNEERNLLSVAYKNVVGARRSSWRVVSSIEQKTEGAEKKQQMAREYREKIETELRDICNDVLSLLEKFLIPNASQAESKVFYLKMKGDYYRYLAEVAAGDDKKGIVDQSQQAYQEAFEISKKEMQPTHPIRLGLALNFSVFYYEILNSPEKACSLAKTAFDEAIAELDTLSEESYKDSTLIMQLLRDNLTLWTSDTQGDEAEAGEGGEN
# ROMK primary: human ROMK K+ channel modulation, primary screen; B-score at 10 µM; 130,000 tested, 2% active; Tet-inducible ROMK, thallium flux fluorescence; actives lie on both sides;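 active = signal ratio slope over the read window, or its plate-corrected B-score, at least 3 SD from the plate mean, either direction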;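 note: B-score of the F/F0 ratio slope over 7 to 12 s after thallium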
# NCF1 inh: inhibitors of human p47phox binding. p47phox/p22phox peptide binding, fluorescence polarization, 2 h. 220,000 tested, 0.53% active. inhibition, % at 24.7 µM. AID 1274;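 active = inhibition above about 30%, limit read from the data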;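 note: 0% = p47phox with labelled peptide and 100% = labelled peptide alone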
# Target sequence (P14598 whole entry, looked up): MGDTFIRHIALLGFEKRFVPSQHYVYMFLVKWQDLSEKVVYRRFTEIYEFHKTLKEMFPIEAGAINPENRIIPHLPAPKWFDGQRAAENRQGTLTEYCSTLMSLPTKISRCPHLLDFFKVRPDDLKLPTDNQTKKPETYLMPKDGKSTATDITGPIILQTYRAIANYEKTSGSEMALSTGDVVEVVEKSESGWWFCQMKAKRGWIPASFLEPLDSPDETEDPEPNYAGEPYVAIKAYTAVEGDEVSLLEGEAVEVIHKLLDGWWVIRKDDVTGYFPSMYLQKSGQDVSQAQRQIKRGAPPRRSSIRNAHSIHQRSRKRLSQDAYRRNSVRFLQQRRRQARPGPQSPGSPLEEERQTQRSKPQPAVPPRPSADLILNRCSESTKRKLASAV
# Active calls of the source: *; i = inactive; x = no result shown.
SMILES,KCC2 mod,WT yeast gro inh,RBBP9 inh,14-3-3 Bad PPI,ROMK primary,NCF1 inh
Cc1cc(NC(=O)CCSc2ccc(Cl)cc2)no1,0.0205,19.0,-4.4,4.1,-0.0985,4.1
CC1(c2ccc(C#N)cc2)NC(=O)N(CC(=O)Nc2cc(S(=O)(=O)N3CCOCC3)ccc2Cl)C1=O (centres undefined),0.63,8.6,-9.2,5.8,-1.38,-9.2
N#Cc1ccc(COC(=O)c2ccc(N3CCCC3)c([N+](=O)[O-])c2)cc1,-0.784,39.0,-6.3,-8.5,x,-22.6
CC(C)(C)c1ccc(-c2nnc(NC(=O)c3ccccc3)s2)cc1,1.35,-0.4,-7.8,-7.6,x,-20.6
CCOC(=O)c1c(NC(=O)COC(=O)Cn2c(C)nc3ccccc32)sc2c1CCCC2,-0.0574,-0.8,-9.1,87.9*,x,14.7
C=CC#CC1(O)CC(C)N(C)CC1C (centres undefined),-0.0534,16.1,-3.2,1.9,0.149,-1.4
Cc1cc(C)cc(Nc2nc3c(S(=O)(=O)c4ccccc4)nnn3c3ccccc23)c1,0.136,3.5,-8.9,23.2,0.521,34.4*
CN(CC(=O)Nc1ccccc1-c1ccccc1)Cc1ccccc1Cl,0.438,70.3*,1.6,-5.7,0.623,-4.5
CC(=O)c1c(C)[nH]c(C(=O)Nc2nc(-c3ccc(-c4ccccc4)cc3)cs2)c1C,1.45,12.0,-13.2,-5.5,0.348,-37.9
O=C1CN=C(Nc2ccccc2)N1Cc1cccs1,-0.213,-8.5,-5.9,71.7*,x,-16.7
COc1ccc(Nc2cc(C(=O)NCCCN3CCOCC3)c3ccccc3n2)cc1OC,0.787,-13.1,-11.2,-4.0,x,-16.6
Cc1nn(Cc2ccc(Cl)cc2Cl)c(C)c1NC(=O)NC12CC3CC(CC(C3)C1)C2,0.214,67.6*,-12.4,0.2,-1.34,2.9
CC(=O)c1c(N2CCOCC2)nc2ccc(Cl)cc2c1-c1ccccc1,-2.24,x,-0.5,1.1,x,-11.0
COCCNCC(=O)Nc1nc(C)cs1,-1.16,14.5,-10.3,11.9,-0.536,-1.9
Cc1cc(NC(=O)Cn2nc(C)c([N+](=O)[O-])c2C)no1,-0.308,-5.3,-7.7,-9.8,x,-4.8
CC12CN(NC(=O)c3ccccc3F)C3(C#N)CC1CCC23C (centres undefined),0.209,14.2,-0.9,9.7,-0.102,5.6
Cc1ccccc1/C=c1\s/c(=C\C(=O)C(C)(C)C)[nH]c1=O,10.3*,-11.1,-7.3,-3.8,2.48,-13.0
O=C(OC(C(=O)Nc1cccc(C(F)(F)F)c1)c1ccccc1)C1CCCCC1 (centres undefined),0.508,62.4*,-15.1,-3.9,-0.265,-22.6
Cn1c2ccccc2n2c(=O)c(=O)n(CC(=O)c3ccc(Cl)cc3)nc12,0.41,-2.0,-0.9,-8.2,0.309,-5.7
COc1ccc(CNC(=O)C2=CCN(S(=O)(=O)c3ccc(C)cc3)CC2)cc1,-0.501,x,-8.8,2.4,-0.0451,-8.8
Nc1ccccc1-n1cccc1,-0.412,x,-3.1,-7.8,x,-13.0
Cc1ccc(C(=O)COC(=O)c2ccc3c(c2)C(=O)N(c2cccc4ncccc24)C3=O)cc1,-0.367,1.5,-2.0,88.3*,-0.731,83.5*
Cc1noc(C)c1CSc1nc2ccccc2nc1NS(=O)(=O)c1ccc(Cl)cc1,x,-9.0,2.4,46.2,-3.13*,-39.8
CCN=c1scc(-c2ccco2)n1/N=C/c1ccc(OC)c(O)c1,-1.72,58.6*,-1.9,-10.5,0.321,-16.5
O=C(NC1=NCCS1)c1cccc2ccccc12,-0.21,81.3*,-5.3,-13.1,-0.452,-5.8
SMILES,KCC2 mod,WT yeast gro inh,RBBP9 inh,14-3-3 Bad PPI,ROMK primary,NCF1 inh
S=C(NCc1ccc2[nH]c3c(c2c1)CCCC3)Nc1ccccc1,-0.291,75.6*,-6.9,-3.0,0.0328,-13.2
Cc1csc(SCC(=O)Nc2cccc3nsnc23)n1,0.0505,3.0,-8.0,-1.9,x,143.6*
O=C(CSc1ncccn1)Nc1ccc2c(c1)CCC2,0.58,x,-12.3,0.8,-0.307,7.9
CCNC(=S)NNC(=O)c1cc(-c2cccc(OC)c2)nc2ccccc12,-0.808,8.7,-6.0,-11.8,0.143,-13.2
COc1ccccc1/C=C(/C#N)C(=O)O,0.0902,x,-4.7,4.7,x,-10.6
S=C(Nc1cccc(Cl)c1)Nc1ccccc1Oc1ccccc1,5.43*,52.0,0.0,-10.0,x,-5.8
CC(C)(C)c1nc(Sc2ccc([N+](=O)[O-])cn2)n[nH]1,0.451,x,-3.3,0.8,x,-9.6
COc1cccc(CC2(CO)CCCN(C/C=C/c3ccccc3OC)C2)c1 (centres undefined),x,5.8,-4.7,-9.3,-1.09,-11.9
Cc1cc(C)cc(NC(=S)NCc2ccc3[nH]c4c(c3c2)CCCC4)c1,-0.374,72.0*,-6.0,-0.1,0.457,12.1
CCc1ccc(C2C(C#N)=C(N)SC(N)=C2C#N)cc1,7.91*,1.4,-11.1,-6.0,-4.18*,-58.5
CCN(CC)c1ccc(/C=N/Nc2nc3ccccc3[nH]2)cc1,0.0354,78.5*,-5.6,-3.4,0.312,2.4
O=C1NN(c2cccc(Br)c2)C(=O)/C1=C/c1ccc(-c2cc([N+](=O)[O-])ccc2O)o1,-0.981,x,-0.3,79.5*,x,-1.9
O=C(Nc1cc(S(=O)(=O)N2CCOCC2)ccc1Cl)C(=O)c1c(-c2ccccc2)cc2ccccn12,-1.97,98.5*,-14.3,2.2,-1.67,-8.1
O=C1C(Cc2c[nH]c3ccccc23)NC(=S)N1C1CCCCC1 (centres undefined),0.24,13.7,-3.1,-10.1,x,-16.0
O=C(O)CCc1ccc(-c2ccc(F)cc2)n1Cc1ccco1,-0.925,63.5*,-4.8,-11.9,x,-22.8
Cc1ccc(C)c(N2CCN(C(=S)Nc3ccc4nc(N5CCOCC5)cc(C)c4c3)CC2)c1,-0.14,2.8,-2.7,-13.4,-0.121,-1.6
CCOC(=O)C1CCCN(C(=O)CS(=O)(=O)Cc2ccccc2)C1 (centres undefined),0.271,60.1*,5.4,7.2,0.933,-1.9
O=C(Nc1cccc(Cl)c1)c1cc(N=Nc2ccc([N+](=O)[O-])cc2Cl)ccc1O,11*,x,9.2,15.7,x,9.0
O=S(=O)(NCc1cn2ccccc2n1)c1ccccc1F,1.19,x,-6.8,-1.5,0.84,-5.3
COC(=O)c1ccncc1C(=O)Nc1ccc(F)cc1,0.297,-4.6,-0.3,-6.3,-1.27,-1.8
O=C1NC2=C(C(=O)OC2)C(c2ccc(OC(F)(F)F)cc2)N1 (centres undefined),-0.0536,x,-3.0,-7.9,x,-5.6
Cc1cc(C)cc(NC2=NCC(=O)N2Cc2ccccc2)c1,-1,-10.7,-9.4,72.3*,-1.59,-15.3
Fc1ccc2c(c1)/C(=N/Nc1ccccn1)CCS2,-0.508,68.2*,-4.8,-0.8,-0.742,-9.9

# Screens deposited in PubChem BioAssay by several laboratories.
